Experimental data reported in ChEMBL document CHEMBL2321728, “Vectorization efforts to increase Gram-negative intracellular drug concentration: a case study on HldE-K inhibitors” (J Med Chem, 2013).
Calls of active or inactive are those of the source. The rule behind the calls is not given here.

Columns and labels:
Escherichia coli [1] = assay: Antimicrobial activity against wild type Escherichia coli K1 measured after overnight incubation by serial dilution method in presence of erythromycin; type: functional
Escherichia coli [2] = assay: Antimicrobial activity against tolC-deficient Escherichia coli K1 assessed as inhibition of LPS biosynthesis at 32 ug/ml after 5 hrs by SDS-PAGE analysis; type: functional, organism-based
In short: (§1)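 LB-grown exponential cells (OD about 0.15) diluted to 5 × 10^5 CFU/mL and exposed to compound (water/DMSO 50/50) at 37 °C for about 5 h, to OD 0.2–0.4. OD-normalized pellets lysed in SDS/β-mercaptoethanol at 95–100 °C, then proteinase K 1 h at 55 °C. LPS resolved by 16% SDS-PAGE and silver stained.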

[3] = Inhibition of Escherichia coli HldE-kinase preincubated for 30 mins prior to substrate addition measured after 30 mins by luminescence assay
In short: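 E. coli HldE (3 nM) preincubated with inhibitor for 30 min at room temperature in pH 7.5 Hepes buffer with MnCl2, KCl, Triton X-100, DTT and MBP. Reaction started with 0.2 μM β-heptose 7-phosphate and 0.2 μM ATP, run 30 min at room temperature. Remaining ATP measured by luciferase/luciferin luminescence. IC50 from 6–10 concentrations fitted to a Langmuir model.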

Escherichia coli [4] = assay: Antimicrobial activity against tolC-deficient Escherichia coli K1 measured after overnight incubation by serial dilution method in presence of erythromycin; type: functional
Escherichia coli [5] = assay: Antimicrobial activity against wild type Escherichia coli K1 after overnight incubation by checkerboard assay; type: functional
In short: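 Checkerboard against E. coli K1 (018:K1:H7) wild type. Early to log phase preculture suspended in ca-MHB to a final inoculum of 5 × 10^5 CFU/mL. Combined serial dilutions of kanamycin, the unvectorized inhibitor or bis(3-aminopropyl)amine with erythromycin, in 2% DMSO. Incubated overnight at 35 °C; MIC of each combination read by visual inspection.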

Escherichia coli [6] = assay: Antimicrobial activity against acrAB, tolC-deficient Escherichia coli str. K-12 substr. MG1655 measured after overnight incubation by serial dilution method in presence of erythromycin in iron depleted medium; type: functional
In short: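 MIC in M9 medium supplemented with D-glucose, thiamine, casein and apotransferrin (M9S), which is the iron-depleted medium. Erythromycin at 0.13 μg/mL. Inoculum 5 × 10^5 CFU/mL. Compound serial dilutions in 2% DMSO, overnight at 35 °C, visual read-out.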

Escherichia coli [7] = assay: Antimicrobial activity against acrAB, tolC-deficient Escherichia coli str. K-12 substr. MG1655 measured after overnight incubation by serial dilution method in presence of erythromycin; type: functional
Escherichia coli [8] = assay: Antimicrobial activity against wild type Escherichia coli K1 assessed as inhibition of LPS biosynthesis at 30 ug/ml after 5 hrs by SDS-PAGE analysis; type: functional, organism-based; in short: as §1

Compound	MIC (Escherichia coli [1]) [µg/mL]	IC50 [3] [nM]	MIC (Escherichia coli [4]) [µg/mL]	MIC (Escherichia coli [6]) [µg/mL]	MIC (Escherichia coli [7]) [µg/mL]	inhibition (Escherichia coli [2])	MIC (Escherichia coli [5]) [µg/mL]	inhibition (Escherichia coli [8])
NCCN(CCN)CCNC(=O)COc1ccc2sc(CNc3nncc(-c4c(Cl)cccc4Cl)n3)nc2c1	8	580	4			inactive		
Cc1cc(NCCN(C)C)cc(C)c1-c1cnnc(NCc2nc3cc(OCCN)ccc3s2)n1	> 64	1400	> 64			inactive		
NC[C@H]1O[C@H](O[C@H]2[C@H](O)[C@@H](O[C@H]3O[C@H](CO)[C@@H](O)[C@H](N)[C@H]3O)[C@H](N)C[C@@H]2N)[C@H](O)[C@@H](O)[C@@H]1O [KANAMYCIN]							8	
CS(=O)(=O)NC(=O)COc1ccc2sc(CNc3nncc(-c4c(Cl)cccc4Cl)n3)nc2c1	> 64	16		16	16			
O=C(COc1ccc2sc(CNc3nncc(-c4c(Cl)cccc4Cl)n3)nc2c1)NO	> 64	1		1	2			
Cc1cc(NC(=O)CN(C)C)cc(C)c1-c1cnnc(NCc2nc3cc(O)ccc3s2)n1	> 64	880			16			
O=C(COc1ccc2sc(CNc3nncc(-c4c(Cl)cccc4Cl)n3)nc2c1)NCCO	> 64	55				Active		
O=C(NCCOc1ccc2sc(CNc3nncc(-c4c(Cl)cccc4Cl)n3)nc2c1)c1cc(=O)c(O)co1	> 64	71		2	> 64			
CC[C@H]1OC(=O)[C@H](C)[C@@H](O[C@H]2C[C@@](C)(OC)[C@@H](O)[C@H](C)O2)[C@H](C)[C@@H](O[C@@H]2O[C@H](C)C[C@H](N(C)C)[C@H]2O)[C@](C)(O)C[C@@H](C)C(=O)[C@H](C)[C@@H](O)[C@]1(C)O [ERYTHROMYCIN]							16	
O=C(O)COc1ccc2sc(CNc3nncc(-c4c(Cl)cccc4Cl)n3)nc2c1	> 64	19						
COc1ccc2sc(CNc3nncc(-c4c(C)cc(NCCN(C)C)cc4C)n3)nc2c1	> 64	82			32			
O=C(COc1ccc2sc(CNc3nncc(-c4c(Cl)cccc4Cl)n3)nc2c1)OCc1cc(=O)c(O)cn1O	> 64	30		32	> 64			
CN(C)CC(CN(C)C)NC(=O)COc1ccc2sc(CNc3nncc(-c4c(Cl)cccc4Cl)n3)nc2c1	> 64	420	32			inactive		
Cc1cc(NCCN(C)C)cc(C)c1-c1cnnc(NCc2nc3cc(O)ccc3s2)n1	> 64	780			16			

Continued by falling IC50 [3], values first:

MIC (Escherichia coli [1]) [µg/mL]	IC50 [3] [nM]	MIC (Escherichia coli [4]) [µg/mL]	MIC (Escherichia coli [6]) [µg/mL]	MIC (Escherichia coli [7]) [µg/mL]	Compound	inhibition (Escherichia coli [2])	MIC (Escherichia coli [5]) [µg/mL]	inhibition (Escherichia coli [8])
> 32	660		> 32	> 32	O=C(NCCOc1ccc2sc(CNc3nncc(-c4c(Cl)cccc4Cl)n3)nc2c1)[C@@H]1CSC(c2ccccc2O)=N1			
4	630	2			NCCCN(CCCN)CCOc1ccc2sc(CNc3nncc(-c4c(Cl)cccc4Cl)n3)nc2c1	inactive		
> 32	520		8	> 32	CCN1CCN(C(=O)NCCOc2ccc3sc(CNc4nncc(-c5c(C)cccc5O)n4)nc3c2)C(=O)C1=O			
8	510	4			NCCCN(CCCN)C(=O)COc1ccc2sc(CNc3nncc(-c4c(Cl)cccc4Cl)n3)nc2c1	inactive		
32	110	8			NCCNCCNC(=O)COc1ccc2sc(CNc3nncc(-c4c(Cl)cccc4Cl)n3)nc2c1	inactive		
> 64	110	32			CN1CCN(CCOc2ccc3sc(CNc4nncc(-c5c(Cl)cccc5Cl)n4)nc3c2)CC1	inactive		
8	98	2		4	NC[C@H]1O[C@H](O[C@H]2[C@H](O)[C@@H](O[C@H]3O[C@H](Cn4cc(CNC(=O)COc5ccc6sc(CNc7nncc(-c8c(Cl)cccc8Cl)n7)nc6c5)nn4)[C@@H](O)[C@H](N)[C@H]3O)[C@H](N)C[C@@H]2N)[C@H](O)[C@@H](O)[C@@H]1O			inactive
	69				COc1ccc2sc(CNc3nncc(-c4c(C)cccc4O)n3)nc2c1			
> 64	33		2	4	O=S(=O)(NCCOc1ccc2sc(CNc3nncc(-c4c(Cl)cccc4Cl)n3)nc2c1)c1ccc(O)c(O)c1			
> 64	25		1	2	Cn1nc(O)c(=O)nc1SCCOc1ccc2sc(CNc3nncc(-c4c(Cl)cccc4Cl)n3)nc2c1			
